From PubChem BioAssay come the findings set out here.

Test [1] is described as follows: reduced viability of SK-BR-3 breast cancer cells – cell-based, 24 h, human, pilot screen (AID 572;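 active = viability at or below 10% of carrier control in both of two separate runs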;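 note: compound exposure lasted between 18 and 24 h rather than exactly 24 h; 100% = carrier-treated control wells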). To be noted: SK-BR-3 viability, CellTiter-Glo luminescence, at 10 µM, stronger effect = lower value. (In general: In ATP-based viability assays light output follows the ATP content of the culture.)
Test [2] is described as follows: HUVEC growth inhibition – cell-based, human, primary screen (AID 575;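 active = viability at or below 30% in both replicate assays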;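 note: 100% = median of untreated cell wells with 0.1% DMSO on each plate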). To be noted: HUVEC proliferation, CellTiter-Glo luminescence, 72 h; at 10 µM; stronger effect = lower value. Put shortly:
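Assay system: primary human umbilical vein endothelial cells / Buffer or medium: endothelial basal medium with 2% FBS plus growth supplements / Compound dosing: one dose, 10 µM final, 0.1% DMSO / Timing: 72 h treatment at 37 °C / Signal: CTG luminescence / Benchmarks: 32 DMSO-only cell-control wells (high), 32 MePR drug-control wells (low) per plate / Plate: collagen-coated 384-well format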

The nature of test [3]: H69AR cell proliferation blockers – human, duplicate replicates, primary screen (AID 580;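 active = viability at or under a set limit in both replicates, limit being median viability minus 3 SD, cut at about 48% in these data, passing the limit was not always enough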;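 note: 100% = mean luminescence of untreated wells and 0% = no signal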). The following applies: H69AR lung tumor cells viability, ATP luminescence, 72 h; at 10 µM; stronger effect = lower value.
Test [4] is described as follows: MRP1 drug-resistance reversers in H69AR cells – cell-based, doxorubicin co-treatment, pilot screen (AID 601). The following applies: CellTiter-Glo, 72 h, at 10 µM; for differential viability (reversal): stronger effect = higher value.
Test [5] can be described thus: yeast transport mutant growth inhibition pilot in 384-well plates, post-Golgi transport modulator project (AID 636; in the data active = inhibition above about 31%). The following applies: absorbance 615 nm, about 18 h, stronger effect = higher value.
Test [6] is described as follows: growth suppression of yeast trafficking mutant, preliminary HTS, modulators of trafficking downstream of Golgi apparatus project, 1536-format plate, OD 615 nm (AID 637; in the data active = inhibition above about 30%). To be noted: yeast transport mutant growth, absorbance 615 nm, 18 h; stronger effect = higher value.
Where [7] appears, read: H69AR cells + 2 uM doxorubicin, measured here: viability with 2 uM doxorubicin, stronger effect = lower value.
The mark [8] stands for this setting: H69AR cells, compound alone cytotoxicity.

Each structure is given as a SMILES string. Calls of active or inactive are those of the source.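 Rule for the calls, unless noted: active = viability loss from added drug above about 55%, and viability with drug at most 40%, in both replicates (limit read from the data, passing the limit was not always enough); inconclusive = both conditions met in only one replicate; inactive = neither replicate meets both conditions.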

Broadly, the viability is a read-out of living cells in per cent, often relative to untreated cells. What is called inhibition is the drop in the measured response relative to a control, in per cent. For the molecule `CC1CCc2c(sc3c2C2=NS(=O)(=O)CCN2C=N3)C1` (centres undefined), the viability in test [1] was 88.5% (inactive); in test [2] it was 107% (inactive); in test [3], 80.6% (inactive); in test [4] (setting [7]), 88.2%; in test [4] (setting [8]), 80.6%. Further, the differential viability (reversal) in test [4] (H69AR cells + 2 uM doxorubicin) was -7.62% (inactive). Besides, the inhibition is -9.73% (inactive) in test [5] and 3.81% (inactive) in test [6].
`COc1ccccc1-n1nnnc1SCc1cc2c(cc1Br)OCO2`: the viability was 65% (inactive) in test [1]; 86.1% (inactive) in test [2]; 72.2% (inactive) in test [3]; 77.2% in test [4] (setting [7]); 72.2% in test [4] (setting [8]). Further, the differential viability (reversal) in test [4] (H69AR cells + 2 uM doxorubicin) was -4.98% (inactive). In addition, the values for the inhibition in test [5] and in test [6] were -6.16% (inactive) and 4.18% (inactive), respectively.
`CCCC1O[C@@H]2C[C@H]3[C@@H]4CCC5=CC(=O)C=C[C@]5(C)[C@H]4[C@@H](O)C[C@]3(C)[C@]2(C(=O)CO)O1` (some centres undefined): the viability in test [1] was 109% (inactive); in test [2], 82.4% (inactive); in test [3] it was 79.6% (inactive); in test [4] (setting [7]), 79.1%; in test [4] (setting [8]), 79.6%. Besides, the differential viability (reversal) in test [4] (H69AR cells + 2 uM doxorubicin) was 0.52% (inactive). Besides, the inhibition in test [5] is 1.04% (inactive); in test [6] it was -3.83% (inactive).
In the case of `CCOC(=O)c1cnc(SC2CC(=O)N(c3ccc(OC)c(OC)c3)C2=O)nc1N` (centres undefined), the viability in test [1] was 121% (inactive); in test [2] it was 101% (inactive); in test [3] it was 111% (inactive); in test [4] (setting [7]) it was 96.8%; in test [4] (setting [8]), 111%. For the same molecule, in test [4] (H69AR cells + 2 uM doxorubicin), the differential viability (reversal) was 14% (inactive). Further, the inhibition in test [5] was -0.55% (inactive); in test [6], 1.13% (inactive).
In the case of `Cc1nn(Cc2ccccc2)c2c1C(c1ccncc1)C(C#N)=C(N)O2` (centres undefined), the viability in test [1] is 96% (inactive); in test [2], 86% (inactive); in test [3], 85% (inactive); in test [4] (setting [7]), 87.7%; in test [4] (setting [8]), 85%. Moreover, the differential viability (reversal) in test [4] (H69AR cells + 2 uM doxorubicin) is -2.68% (inactive). The inhibition in test [5] was -4.8% (inactive); in test [6] it was -3.27% (inactive).
On to `Brc1c(NC2=NCCN2)ccc2nccnc12`, for which the viability in test [1] is 105% (inactive); in test [2], 106% (inactive); in test [3], 95% (inactive); in test [4] (setting [7]), 102%; in test [4] (setting [8]), 95%. For the same molecule, the differential viability (reversal) in test [4] (H69AR cells + 2 uM doxorubicin) was -7.09% (inactive). The inhibition was -0.39% (inactive) in test [5] and 15.3% (inactive) in test [6].
With `COc1cc(C(=O)Nc2cc(C)ccn2)cc(OC)c1OC`, the viability is 90% (inactive) in test [1]; 89.5% (inactive) in test [2]; 97.5% (inactive) in test [3]; 79.9% in test [4] (setting [7]); 97.5% in test [4] (setting [8]). Moreover, the differential viability (reversal) in test [4] (H69AR cells + 2 uM doxorubicin) was 17.6% (inactive). The inhibition was 0.55% (inactive) in test [5] and -6.13% (inactive) in test [6].
For `CCN1C(=O)/C(=C/N(C)c2ccccc2)OC1=S`, the viability in test [1] is 97% (inactive); in test [2] it was 91.5% (inactive); in test [3], 93.7% (inactive); in test [4] (setting [7]), 94.7%; in test [4] (setting [8]), 93.7%. Moreover, in test [4] (H69AR cells + 2 uM doxorubicin), the differential viability (reversal) is -0.96% (inactive). Further, the figures for the inhibition in test [5] and in test [6] were -2.6% (inactive) and 8.18% (inactive), respectively.
As to `Cc1ccc(Cn2c(SCC(N)=O)nc3c2c(=O)n(C)c(=O)n3C)cc1`, the viability in test [1] was 106% (inactive); in test [2], 86.9% (inactive); in test [3], 86.4% (inactive); in test [4] (setting [7]), 82.9%; in test [4] (setting [8]) it was 86.4%. Besides, the differential viability (reversal) in test [4] (H69AR cells + 2 uM doxorubicin) was 3.46% (inactive). Also, the inhibition in test [5] is -2.4% (inactive); in test [6], -6.55% (inactive).
`O=C1CC(c2ccccc2)NC(=O)N1` (centres undefined): the viability is 78% (inactive) in test [1]; 105% (inactive) in test [2]; 98.8% (inactive) in test [3]; 96.1% in test [4] (setting [7]); 98.8% in test [4] (setting [8]). For the same molecule, the differential viability (reversal) in test [4] (H69AR cells + 2 uM doxorubicin) is 2.63% (inactive). Moreover, the figures for the inhibition in test [5] and in test [6] were -7.26% (inactive) and -0.36% (inactive), respectively.
In the case of `CCOc1nc(OCC)nc(N2CCC(C)CC2)n1`, the viability in test [1] was 91% (inactive); in test [2] it was 108% (inactive); in test [3] it was 84.9% (inactive); in test [4] (setting [7]), 95.4%; in test [4] (setting [8]) it was 84.9%. The differential viability (reversal) in test [4] (H69AR cells + 2 uM doxorubicin) is -10.5% (inactive). Moreover, the inhibition in test [5] is -5% (inactive); in test [6], 31.4% (active).
Turning to `O=C(NCc1cccs1)c1cc2c(s1)CS(=O)(=O)C2`, the viability in test [1] was 116% (inactive); in test [2], 101% (inactive); in test [3], 98.1% (inactive); in test [4] (setting [7]), 93.8%; in test [4] (setting [8]), 98.1%. In addition, the differential viability (reversal) in test [4] (H69AR cells + 2 uM doxorubicin) was 4.27% (inactive). The inhibition in test [5] was -4% (inactive); in test [6], -1.64% (inactive).
Regarding `C/C(Nc1cccc(F)c1)=C(/C#N)C(N)=O`, the viability in test [1] is 107% (inactive); in test [2], 122% (inactive); in test [3], 99.2% (inactive); in test [4] (setting [7]) it was 93.9%; in test [4] (setting [8]), 99.2%. The differential viability (reversal) in test [4] (H69AR cells + 2 uM doxorubicin) was 5.34% (inactive). For the same molecule, the inhibition in test [5] was -4.32% (inactive); in test [6], -5.64% (inactive).
Regarding `CCCCC[C@H](O)/C=C/[C@@H]1[C@@H](CCCCCCC(=O)O)[C@@H](O)C[C@H]1O`, the viability in test [1] is 113% (inactive); in test [2], 89.6% (inactive); in test [3], 103% (inactive); in test [4] (setting [7]), 93.6%; in test [4] (setting [8]) it was 103%. In addition, the differential viability (reversal) in test [4] (H69AR cells + 2 uM doxorubicin) was 9.71% (inactive). For the same molecule, the inhibition in test [5] was 0.26% (inactive); in test [6], 2.33% (inactive).
Regarding `COCCSc1nnc(NC(=O)CSCc2ccccc2)s1`, the viability in test [1] is 102% (inactive); in test [2], 103% (inactive); in test [3], 93.1% (inactive); in test [4] (setting [7]), 86.3%; in test [4] (setting [8]), 93.1%. In addition, the differential viability (reversal) in test [4] (H69AR cells + 2 uM doxorubicin) was 6.87% (inactive). Moreover, the inhibition in test [5] is -11% (inactive); in test [6], 0.97% (inactive).
Take `Cc1ccc(C2=N/C(=C/N3CCOCC3)C(=O)O2)cc1`: the viability in test [1] is 84% (inactive); in test [2] it was 82.5% (inactive); in test [3], 90.6% (inactive); in test [4] (setting [7]) it was 77.5%; in test [4] (setting [8]) it was 90.6%. In addition, the differential viability (reversal) in test [4] (H69AR cells + 2 uM doxorubicin) is 13.1% (inactive). Besides, the inhibition in test [5] was -2.08% (inactive); in test [6], -7.21% (inactive).
As to `Cc1cn2c(-c3ccncc3)nnc2s1`, the viability is 144% (inactive) in test [1]; 87.4% (inactive) in test [2]; 99.8% (inactive) in test [3]; 92.7% in test [4] (setting [7]); 99.8% in test [4] (setting [8]). Besides, the differential viability (reversal) in test [4] (H69AR cells + 2 uM doxorubicin) was 7.13% (inactive). In addition, the results for the inhibition in test [5] and in test [6] were -1.23% (inactive) and 3.55% (inactive), respectively.
Turning to `CCn1c(SCC(=O)Nc2ccc3c(c2)OCO3)nnc1-c1ccccc1O`, the viability is 96% (inactive) in test [1]; 92% (inactive) in test [2]; 101% (inactive) in test [3]; 87.2% in test [4] (setting [7]); 101% in test [4] (setting [8]). Further, in test [4] (H69AR cells + 2 uM doxorubicin), the differential viability (reversal) is 13.5% (inactive). The inhibition in test [5] is -1.69% (inactive); in test [6], -0.33% (inactive).
